APP 5'UTR act: APP 5'UTR luciferase reporter activation | AID 1276 | activation, % at 2 µM | hit rate 1% among 190,000 | SH-SY5Y APP 5'UTR luciferase reporter, luminescence; zero percent = DMSO vehicle wells;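 active = activation above a set limit, based on mean plus 3 SD of controls, cut at about 140% in these data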
NF-kB neuron act: NF-kB expression increase, human neuronal cells. NF-kB reporter expression; hits give high values. fold change at 12.5 µM. hit rate 1.6% among 190,000; in the data active = fold change above about 3.3
FLuc inh counter: inhibits firefly luciferase, flagging false hits in luciferase inhibition screens; inhibition, % at 10 µM; ATPLite firefly luciferase biochemical luminescence, 10 min; hit rate 1.5% among 200,000; P08659;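 active = inhibition above about 50% when tested at 10 µM, limit read from the data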
Target sequence (P08659 whole entry, looked up): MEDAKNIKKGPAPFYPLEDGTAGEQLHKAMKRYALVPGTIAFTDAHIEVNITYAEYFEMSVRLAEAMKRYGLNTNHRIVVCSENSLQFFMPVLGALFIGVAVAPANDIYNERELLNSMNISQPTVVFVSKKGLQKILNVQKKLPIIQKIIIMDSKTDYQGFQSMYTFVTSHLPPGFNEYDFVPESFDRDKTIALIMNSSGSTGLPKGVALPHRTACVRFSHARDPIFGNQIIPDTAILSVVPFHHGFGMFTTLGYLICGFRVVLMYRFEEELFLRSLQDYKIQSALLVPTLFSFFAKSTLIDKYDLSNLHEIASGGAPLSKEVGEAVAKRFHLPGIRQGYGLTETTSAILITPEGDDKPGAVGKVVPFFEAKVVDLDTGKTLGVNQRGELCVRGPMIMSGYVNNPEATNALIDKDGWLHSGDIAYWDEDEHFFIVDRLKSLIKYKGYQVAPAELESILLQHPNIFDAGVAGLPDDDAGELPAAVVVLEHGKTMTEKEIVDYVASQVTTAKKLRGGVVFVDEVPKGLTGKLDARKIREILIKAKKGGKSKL
STAT1 act: STAT1 signaling activation | activation (% of control), % at 5.5 µM | NIH 3T3 STAT1-luciferase reporter, IFN-gamma, luminescence; 100% = IFN-gamma alone, no compound | AID 932 | hit rate 2.6% among 200,000;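 active = activation above the screen-wide mean activation plus 3 SD, cut at about 130% in these data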
FLuc stim CS: affects firefly luciferase, flagging false hits in luciferase stimulation screens; P08659; ATPlite luciferase biochemical, luminescence, 10 min; 0 = ATP-free wells, 1 = DMSO control; activation factor at 10 µM; 200,000 tested, under 10 active;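 active = luciferase activation factor, scaled between plate controls, of at least 2 with compound at 10 µM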
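System: Luciferase/luciferin detection reagent, cell-free biochemical luciferase assay | Medium: PBS buffer for ATP | Dosing: Test compounds dosed from 2 mM stocks in 100% DMSO | Timing: 10 min at ambient temperature | Signal: Luminescence measurement of luciferase light output | Evaluation: Luciferase activation, seen as luminescence increase over controls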
Hits are given with their value; i = inactive; nt = not tested or not shown. A selection: hits, their analogues and other compounds. The true share with any hit is near 4.1%.

SMILES	APP 5'UTR act	NF-kB neuron act	FLuc inh counter	STAT1 act	FLuc stim CS
Cc1ccc(O)c(NC(=S)NC(=O)/C=C/c2ccco2)c1	i	i	i	i	i
O=C(NC12CC3CC(CC(C3)C1)C2)c1ccc(-c2ccccc2Cl)o1	182	i	i	171	i
Cc1cc(C)c(C#N)c(Sc2ccccc2N)n1	i	i	i	139	i
CSc1ccc(/C=N/n2c(C)nnc2C)cc1	i	i	i	i	i
Cc1ccc(C)c(Nc2nc(N)c3ccccc3n2)c1	184	i	66	i	i
O=C(Nc1ccc2c(c1)OCCO2)c1cnc2n(c1=O)CCS2	i	i	i	142	i
COc1ccc2c(c1)OC/C(=C/c1cccs1)C2=O	i	6.9	87	147	i
CCOC(=O)c1cnn(-c2ccc(C)cc2)c1N	i	i	i	i	i
O=C(c1cccs1)N1CCc2ccccc21	i	i	i	139	i
Cc1ccc(/C=N/NC(=O)c2ccoc2C)o1	i	i	i	132	i
c1cnc(NC2CCCCCC2)nc1	i	i	i	i	i
O=C(NC(=S)Nc1ccccc1[N+](=O)[O-])c1ccco1	i	i	i	i	i
Cc1cccc(-n2c(O)cnc2Nc2nc(C)cc(C)n2)c1	i	i	i	i	i
O=C(Nc1ccc(Cl)cn1)Nc1ccccc1F	i	i	i	139	i
O=C(Nc1ccc(Cl)cn1)c1ccc(-c2cc(Cl)ccc2Cl)o1	i	i	i	i	i
COc1ccccc1NC(=O)CCn1c(=O)sc2ccccc21	i	i	i	i	i
COc1cccc(-c2noc(-c3cccs3)n2)c1	i	8.4	50	139	i
COc1cccc(C2NC(=O)NC(C)=C2C(=O)OCC2CCCO2)c1 (stereo not drawn)	i	i	i	i	i
O=C(c1cc(COc2ccc(F)cc2F)on1)N1CCSCC1	i	i	i	138	i
Nc1ccc2oc(-c3cccc(Br)c3)nc2c1	i	i	i	146	i
CCCCC(=O)O[C@]1(C(=O)CO)CC[C@H]2[C@@H]3CCC4=CC(=O)CC[C@]4(C)[C@H]3[C@@H](O)C[C@@]21C	i	i	i	i	i
Cc1cc(N)n2ncc(-c3ccc(F)cc3)c2n1	i	i	i	140	i
O=C(COc1ccc(Cl)cc1Cl)Nc1ccc(Cl)cn1	181	4.5	86	142	i
Nc1nc(N)nc(-c2ccc(Cl)cc2)n1	i	i	i	i	i
O=C(NC(=S)Nc1cccnc1Cl)c1ccco1	i	i	58	i	i
SMILES	APP 5'UTR act	NF-kB neuron act	FLuc inh counter	STAT1 act	FLuc stim CS
O=c1c(Cl)c(N2CCCCC2)cnn1-c1nc2ccccc2[nH]1	i	i	97	i	i
O=C(Cc1ccc(Cl)cc1)Nc1ccc(N2CCN(C(=O)c3ccco3)CC2)cc1	i	i	i	i	i
N/C(=N\OC(=O)/C=C/c1ccccc1)c1ccccc1	136	5.9	85	138	i
Cc1cnc(NC(=O)COc2ccccc2Cl)s1	i	i	91	i	i
Nc1nn(-c2cccc(F)n2)cc1-c1ccccc1	213	9.9	64	i	i
CC(NCC(c1ccco1)N1CCCCC1)C(=O)NC1CCCC1 (stereo not drawn)	i	i	74	i	i
COc1cc(-c2nc(-c3ccc(C)nc3OC)no2)cc(OC)c1OC	nt	nt	i	nt	i
O=C(O)c1ccc(Sc2nnnn2-c2ccccc2)c([N+](=O)[O-])c1	i	i	i	i	i
Cc1ccc(NC(=O)CCCN2C(=S)NC(C)(C)CC2C)cc1 (stereo not drawn)	i	i	i	i	i
O=C1CCC(=O)N1CCCCCc1nc(-c2ccccc2)no1	i	i	i	i	i
CCOC(=O)c1ccccc1NS(=O)(=O)c1ccccc1	i	i	i	i	i
CCC(=O)Oc1ccc(-c2cnc3ccccc3n2)cc1	175	6.8	64	142	i
COc1ccc(NC(=O)N/C=C/c2ccc(Cl)cc2)cc1	i	i	i	i	i
CSc1ccc(/C=N/Nc2nc(C)cc(=O)[nH]2)cc1	i	i	68	i	i
Cc1cc2cc(CNC(=S)NCc3ccccc3)ccc2n1C	i	i	i	i	i
O=C(C[n+]1ccc(C(=O)N/N=C/c2ccc(Cl)cc2Cl)cc1)c1ccccc1	i	i	i	i	i
